Data taken from ChEMBL document CHEMBL4152212, “Design and synthesis of BPR1K653 derivatives targeting the back pocket of Aurora kinases for selective isoform inhibition” (Eur J Med Chem, 2018).
Calls of active or inactive are those of the source. The calls are words filed in the database; no cut-off is given here.

Key:
[1] = molecular target: T1, Aurora kinase A (Homo sapiens, UniProt O14965); assay: Inhibition of GST-tagged human recombinant Aurora A kinase domain (123 to 401 residues) expressed in Sf9 cells after 120 mins by kinase-glo luminescence assay
T1 sequence (O14965 whole entry): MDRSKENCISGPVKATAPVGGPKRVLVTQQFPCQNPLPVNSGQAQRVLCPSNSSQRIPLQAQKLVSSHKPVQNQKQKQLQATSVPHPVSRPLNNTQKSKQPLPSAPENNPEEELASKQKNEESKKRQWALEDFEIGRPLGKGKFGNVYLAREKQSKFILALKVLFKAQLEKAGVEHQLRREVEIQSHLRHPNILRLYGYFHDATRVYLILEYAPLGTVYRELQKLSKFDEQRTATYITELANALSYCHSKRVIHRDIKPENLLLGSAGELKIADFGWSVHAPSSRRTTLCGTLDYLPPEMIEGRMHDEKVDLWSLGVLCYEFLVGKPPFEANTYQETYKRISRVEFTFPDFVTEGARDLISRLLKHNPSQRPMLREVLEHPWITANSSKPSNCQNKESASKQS

[2] = molecular target: T2, Aurora kinase B (Homo sapiens, UniProt Q96GD4); assay: Inhibition of human recombinant full length Aurora-B (1 to 344 residues) expressed in Sf9 cells after 90 mins by kinase-glo luminescence assay
T2 sequence (Q96GD4 whole entry, the tested form may be a part): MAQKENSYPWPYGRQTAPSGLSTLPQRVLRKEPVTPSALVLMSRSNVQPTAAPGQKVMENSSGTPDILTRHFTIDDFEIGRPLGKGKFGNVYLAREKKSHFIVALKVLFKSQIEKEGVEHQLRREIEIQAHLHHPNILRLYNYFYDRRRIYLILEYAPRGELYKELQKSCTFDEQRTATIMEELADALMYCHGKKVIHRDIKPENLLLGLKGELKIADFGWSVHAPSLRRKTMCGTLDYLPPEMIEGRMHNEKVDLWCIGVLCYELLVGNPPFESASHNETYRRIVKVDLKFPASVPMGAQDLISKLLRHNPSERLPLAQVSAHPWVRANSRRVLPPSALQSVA

[3] = molecular target: T1, Aurora kinase A; assay: Inhibition of Aurora-A autophosphorylation at Thr288 in human HCT116 cells after 1 hr by Western blot analysis; assay type: cell-based
Method in brief: (§1)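 HCT116 cells arrested in mitosis with 200 nM nocodazole for 24 h, then exposed to compound for 1 h over 9 concentrations. Lysed in Laemmli buffer, SDS-PAGE, PVDF immunoblot for phospho-Aurora-A Thr288 / Aurora-B Thr232 with HRP secondary and chemiluminescence. IC50 derived from blot profiles.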

[4] = molecular target: T2, Aurora kinase B; assay: Inhibition of Aurora-B autophosphorylation at Thr232 in human HCT116 cells after 1 hr by Western blot analysis; assay type: cell-based; method in brief: as §1
[5] = system: HCT-116; assay: Cytotoxicity against human HCT116 cells; assay type: functional, cell-based
[6] = system: Detroit 551; assay: Cytotoxicity against human Detroit 551 cells; assay type: cell-based
[7] = system: HeLa; assay: Increase in mitotic index in human HeLa cells after 10 to 12 hrs post thymidine block by pHH3Ser10/Hoechst33342 staining-based immunofluorescence analysis; assay type: functional, cell-based
Method in brief: (§2)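 HeLa cells synchronized by thymidine block, released and treated with compound, fixed at set times (4% paraformaldehyde, 30 min), permeabilized with 0.1% Triton X-100, blocked in 1% BSA. Stained with anti-pHH3Ser10 (1:500, 1.5 h, RT) and Alexa-594 secondary, Hoechst 33342 counterstain. Mitotic index is the percentage of pHH3Ser10-positive cells among about 2000-3000 cells per condition.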

[8] = system: HeLa; assay: Decrease in mitotic index in human HeLa cells after 10 to 12 hrs post thymidine block by pHH3Ser10/Hoechst33342 staining-based immunofluorescence analysis; assay type: functional, cell-based; method in brief: as §2

| Compound | IC50 [1] [nM] | IC50 [2] [nM] | IC50 [3] [nM] | IC50 [4] [nM] | IC50 [5] [nM] | IC50 [6] [nM] | Activity [7] | Activity [8] |
| --- | --- | --- | --- | --- | --- | --- | --- | --- |
| CC(C)Cc1ccc(NC(=O)Nc2ccc(CCNc3ncnc4oc(-c5ccccc5)c(Cl)c34)cc2)cc1 | > 1000 | > 1000 |  |  |  |  |  |  |
| CCN(CC)Cc1ccc(NC(=O)Nc2ccc(CCNc3ncnc4oc(-c5ccccc5)c(Cl)c34)cc2)cc1 | 232 | 835 |  |  |  |  |  |  |
| CC(C)Cc1cccc(NC(=O)Nc2ccc(CCNc3ncnc4oc(-c5ccccc5)c(Cl)c34)cc2)c1 | 247 | > 1000 |  |  |  |  |  |  |
| CCN(CC)Cc1ccccc1NC(=O)Nc1ccc(CCNc2ncnc3oc(-c4ccccc4)c(Cl)c23)cc1 | 462 | 526 |  |  |  |  |  |  |
| CC(C)c1ccccc1NC(=O)Nc1ccc(CCNc2ncnc3oc(-c4ccccc4)c(Cl)c23)cc1 | 525 | 336 |  |  |  |  |  |  |
| CC(C)c1cccc(NC(=O)Nc2ccc(CCNc3ncnc4oc(-c5ccccc5)c(Cl)c34)cc2)c1 | 233 | 657 |  |  |  |  |  |  |
| CC(C)Cc1ccccc1NC(=O)Nc1ccc(CCNc2ncnc3oc(-c4ccccc4)c(Cl)c23)cc1 | > 1000 | 700 |  |  |  |  |  |  |
| O=C(Nc1ccc(CCNc2ncnc3oc(-c4ccccc4)c(Cl)c23)cc1)Nc1ccccc1CN1CCC(O)CC1 | 228 | 78.9 | 1510 | 133 | 310 | 3500 |  | Active |
| O=C(Nc1ccc(CCNc2ncnc3oc(-c4ccccc4)c(Cl)c23)cc1)Nc1ccc(CN2CCCCC2)cc1 | 451 | 976 |  |  |  |  |  |  |
| CN(C)Cc1ccccc1NC(=O)Nc1ccc(CCNc2ncnc3oc(-c4ccccc4)c(Cl)c23)cc1 |  |  | 73.4 | 23.7 | 70 | 3100 |  | Active |
| CC(C)c1ccc(NC(=O)Nc2ccc(CCNc3ncnc4oc(-c5ccccc5)c(Cl)c34)cc2)cc1 | > 1000 | > 1000 |  |  |  |  |  |  |

More lines, in order of falling IC50 [1], values ahead:

| IC50 [1] [nM] | IC50 [2] [nM] | IC50 [3] [nM] | IC50 [4] [nM] | Compound | IC50 [5] [nM] | IC50 [6] [nM] | Activity [7] | Activity [8] |
| --- | --- | --- | --- | --- | --- | --- | --- | --- |
| 198 | 122 |  |  | O=C(Nc1ccc(CCNc2ncnc3oc(-c4ccccc4)c(Cl)c23)cc1)Nc1ccccc1CN1CCCCC1 |  |  |  |  |
| 178 | 66.2 |  |  | CCc1ccccc1NC(=O)Nc1ccc(CCNc2ncnc3oc(-c4ccccc4)c(Cl)c23)cc1 |  |  |  |  |
| 150 | 353 |  |  | O=C(Nc1ccc(CCNc2ncnc3oc(-c4ccccc4)c(Cl)c23)cc1)Nc1ccc(CN2CCC(O)CC2)cc1 |  |  |  |  |
| 139 | 443 |  |  | CCc1ccc(NC(=O)Nc2ccc(CCNc3ncnc4oc(-c5ccccc5)c(Cl)c34)cc2)cc1 |  |  |  |  |
| 98.3 | 455 |  |  | CN(C)Cc1ccc(NC(=O)Nc2ccc(CCNc3ncnc4oc(-c5ccccc5)c(Cl)c34)cc2)cc1 |  |  |  |  |
| 90.2 | 102 |  |  | O=C(Nc1ccc(CCNc2ncnc3oc(-c4ccccc4)c(Cl)c23)cc1)Nc1cccc(CN2CCCCC2)c1 |  |  |  |  |
| 83.2 | 60.2 |  |  | Cc1ccccc1NC(=O)Nc1ccc(CCNc2ncnc3oc(-c4ccccc4)c(Cl)c23)cc1 |  |  |  |  |
| 67.8 | 83.6 |  |  | O=C(Nc1ccc(CCNc2ncnc3oc(-c4ccccc4)c(Cl)c23)cc1)Nc1cccc(CN2CCC(O)CC2)c1 |  |  |  |  |
| 66.3 | 86.1 |  |  | CCc1cccc(NC(=O)Nc2ccc(CCNc3ncnc4oc(-c5ccccc5)c(Cl)c34)cc2)c1 |  |  |  |  |
| 55.5 | 73.3 |  |  | Cc1ccc(NC(=O)Nc2ccc(CCNc3ncnc4oc(-c5ccccc5)c(Cl)c34)cc2)cc1 |  |  |  |  |
| 52.6 | 74.9 |  |  | Cc1cccc(NC(=O)Nc2ccc(CCNc3ncnc4oc(-c5ccccc5)c(Cl)c34)cc2)c1 |  |  |  |  |
| 52 | 66.3 | 390 | 191 | O=C(Nc1ccccc1)Nc1ccc(CCNc2ncnc3oc(-c4ccccc4)c(Cl)c23)cc1 | 153 | 7300 | Active |  |
| 21.5 | 121 |  |  | CCN(CC)Cc1cccc(NC(=O)Nc2ccc(CCNc3ncnc4oc(-c5ccccc5)c(Cl)c34)cc2)c1 |  |  |  |  |
| 20 | 199 | 59.9 | > 10000 | CN(C)Cc1cccc(NC(=O)Nc2ccc(CCNc3ncnc4oc(-c5ccccc5)c(Cl)c34)cc2)c1 | 578 | 5000 | Active |  |
| 9 | 140 | 132 | > 10000 | CCN(C)Cc1cccc(NC(=O)Nc2ccc(CCNc3ncnc4oc(-c5ccccc5)c(Cl)c34)cc2)c1 | 342 | 9700 |  |  |
